In ChEMBL document CHEMBL1123109, “Alkyl esters of 3-adenin-9-yl-2-hydroxypropanoic acid: a new class of broad-spectrum antiviral agents” (1985):
Values after ≈ are worked out from the molar mass of the structure shown.

Legend:
Assay type in all cases: functional
[1] = test system: Vesicular stomatitis virus; experiment: Inhibition of Vesicular stomatitis virus induced cytopathicity in HEp-2 cells.
How it was run: (§1)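 Vesicular stomatitis virus was inoculated at 100 CCID50 (100× the dose infecting 50% of cells) in each cell type: human embryonic skin-muscle fibroblasts, LR-strain trisomy-21 fibroblasts, HEp-2, CV-1, BS-C-1, Balb/3T3, RK13, human kidney, HeLa and Vero. CPE was read at 1–2 days in every cell type, once complete in untreated infected controls. The MIC is the concentration giving a 50% reduction in cytopathogenicity.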

Poliovirus 1 = experiment: Inhibition of polio virus 1 induced cytopathicity in HeLa cells.; details: Enterovirus C
[2] = test system: Vesicular stomatitis virus; experiment: Inhibition of Vesicular stomatitis virus induced cytopathicity in BS-C-1 cells.; how it was run: as §1
Measles morbillivirus = experiment: Inhibition of Measles virus induced cytopathicity in vero cells.
[3] = test system: Vesicular stomatitis virus; experiment: Inhibition of Vesicular stomatitis virus induced cytopathicity in HeLa cells.; how it was run: as §1
Coxsackievirus B4 = experiment: Inhibition of Coxsackie B4 virus induced cytopathicity in HeLa cells.; details: Enterovirus B
Vero = experiment: Cytotoxic concentration against Vero cells.; details: Chlorocebus sabaeus
How it was run: (§2)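 Uninfected cells were incubated with compound for the same duration as the matching antiviral assay. The minimum cytotoxic concentration is the lowest one causing a microscopically detectable change in normal cell morphology.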

HK = experiment: Minimum inhibitory concentration which is required to reduce virus-induced cytopathogenicity by 50% against Vesicular stomatitis virus in human kidney,; how it was run: as §1
[4] = test system: Vesicular stomatitis virus; experiment: Inhibition of Vesicular stomatitis virus induced cytopathicity in CV-1 cells.; how it was run: as §1
Sindbis virus = experiment: Inhibition of Sindbis virus induced cytopathicity in vero cells.
[5] = test system: Vesicular stomatitis virus; experiment: Inhibition of Vesicular stomatitis virus induced cytopathicity in Vero cells.; how it was run: as §1
Human respirovirus 3 = experiment: Inhibition of parainfluenza virus-3 induced cytopathicity in vero cells.
[6] = test system: Vesicular stomatitis virus; experiment: Inhibition of Vesicular stomatitis virus induced cytopathicity in RK13 cells.; how it was run: as §1
PRK = experiment: Cytotoxic concentration against PRK cells.; details: Oryctolagus cuniculus; how it was run: as §2
[7] = test system: Vesicular stomatitis virus; experiment: Inhibition of Vesicular stomatitis virus induced cytopathicity in T-21 cells.; how it was run: as §1
HeLa = experiment: Cytotoxic concentration against HeLa cells.; details: Homo sapiens; how it was run: as §2
Vaccinia virus = experiment: Inhibition of Vaccinia virus induced cytopathicity in PRK cells.; details: Orthopoxvirus vaccinia
[8] = test system: Mammalian orthoreovirus 1; experiment: Inhibition of Reo virus-1 induced cytopathicity in vero cells.
[9] = test system: Vesicular stomatitis virus; experiment: Inhibition of Vesicular stomatitis virus induced cytopathicity in PRK cells.
[10] = test system: Vesicular stomatitis virus; experiment: Inhibition of Vesicular stomatitis virus induced cytopathicity in BALB/3T3 cells.; details: in Mus musculus; how it was run: as §1
Human alphaherpesvirus 1 = experiment: Inhibition of HSV-1 induced cytopathicity in PRK cells.
[11] = test system: Vesicular stomatitis virus; experiment: Inhibition of Vesicular stomatitis virus induced cytopathicity in E6SM cells.; how it was run: as §1

Row | SMILES | MIC [1] | MIC (Poliovirus 1) | MIC [2] | MIC (Measles morbillivirus) | MIC [3] | MIC (Coxsackievirus B4) | MCC (Vero) | MIC (HK) | MIC [4] | MIC (Sindbis virus) | MIC [5] | MIC (Human respirovirus 3) | MIC [6] | MCC (PRK) | MIC [7] | MCC (HeLa) | MIC (Vaccinia virus) | MIC [8] | MIC [9] | MIC [10] | further results
1 | CCOC(=O)C(O)Cn1cnc2c(N)ncnc21 (centres undefined) | 7 µg/mL (≈ 27.9 µM) | > 400 µg/mL | > 400 µg/mL | 20 µg/mL (≈ 79.6 µM) | 4 µg/mL (≈ 15.9 µM) | > 400 µg/mL | > 400 µg/mL | 200 µg/mL (≈ 796 µM) | > 400 µg/mL | > 400 µg/mL | 400 µg/mL (≈ 1590 µM) | 20 µg/mL (≈ 79.6 µM) | 2 µg/mL (≈ 7.96 µM) | > 400 µg/mL | 1 µg/mL (≈ 3.98 µM) | > 400 µg/mL | 3 µg/mL (≈ 11.9 µM) | 40 µg/mL (≈ 159 µM) | 1 µg/mL (≈ 3.98 µM) | > 400 µg/mL | MIC (Human alphaherpesvirus 1): > 400 µg/mL; MIC [11]: 7 µg/mL (≈ 27.9 µM)
2 | Nc1ncnc2c1ncn2CC(O)C(=O)OCc1ccco1 (centres undefined) | 4 µg/mL (≈ 13.2 µM) | > 40 µg/mL | > 40 µg/mL | > 40 µg/mL | 7 µg/mL (≈ 23.1 µM) | > 40 µg/mL | 40 µg/mL | > 40 µg/mL | > 40 µg/mL | > 40 µg/mL | > 40 µg/mL | 15 µg/mL (≈ 49.5 µM) | > 40 µg/mL | 40 µg/mL | 7 µg/mL (≈ 23.1 µM) | 40 µg/mL | 10 µg/mL (≈ 33 µM) | 30 µg/mL (≈ 98.9 µM) | 15 µg/mL (≈ 49.5 µM) | > 40 µg/mL | MIC (Human alphaherpesvirus 1): > 40 µg/mL; MIC [11]: 40 µg/mL (≈ 132 µM)
3 | CC(C)OC(=O)C(O)Cn1cnc2c(N)ncnc21 (centres undefined) | 7 µg/mL (≈ 26.4 µM) | > 400 µg/mL | > 400 µg/mL | 150 µg/mL (≈ 565 µM) | 30 µg/mL (≈ 113 µM) | > 400 µg/mL | > 400 µg/mL | 300 µg/mL (≈ 1130 µM) | > 400 µg/mL | > 400 µg/mL | 200 µg/mL (≈ 754 µM) | 70 µg/mL (≈ 264 µM) | 1 µg/mL (≈ 3.77 µM) | > 400 µg/mL | 1 µg/mL (≈ 3.77 µM) | > 400 µg/mL | 3 µg/mL (≈ 11.3 µM) | 40 µg/mL (≈ 151 µM) | 3 µg/mL (≈ 11.3 µM) | > 400 µg/mL | MIC (Human alphaherpesvirus 1): > 400 µg/mL; MIC [11]: 3 µg/mL (≈ 11.3 µM)
4 | Nc1ncnc2c1ncn2CC(O)C(=O)OC1CCCCC1 (centres undefined) | 2 µg/mL (≈ 6.55 µM) | > 100 µg/mL | 40 µg/mL (≈ 131 µM) | 15 µg/mL (≈ 49.1 µM) | 30 µg/mL (≈ 98.3 µM) | > 100 µg/mL | 100 µg/mL | > 200 µg/mL | > 200 µg/mL | > 100 µg/mL | > 100 µg/mL | > 40 µg/mL | 70 µg/mL (≈ 229 µM) | 100 µg/mL | 1 µg/mL (≈ 3.28 µM) | 100 µg/mL | 3 µg/mL (≈ 9.83 µM) | 7 µg/mL (≈ 22.9 µM) | 1 µg/mL (≈ 3.28 µM) | 70 µg/mL (≈ 229 µM) | MIC (Human alphaherpesvirus 1): 100 µg/mL (≈ 328 µM); MIC [11]: 7 µg/mL (≈ 22.9 µM)
5 | COCCOC(=O)C(O)Cn1cnc2c(N)ncnc21 (centres undefined) | 7 µg/mL (≈ 24.9 µM) | > 400 µg/mL | > 400 µg/mL | 400 µg/mL (≈ 1420 µM) | 20 µg/mL (≈ 71.1 µM) | > 400 µg/mL | > 400 µg/mL | > 400 µg/mL | > 400 µg/mL | > 400 µg/mL | 300 µg/mL (≈ 1070 µM) | 300 µg/mL (≈ 1070 µM) | 70 µg/mL (≈ 249 µM) | > 400 µg/mL | 15 µg/mL (≈ 53.3 µM) | > 400 µg/mL | 30 µg/mL (≈ 107 µM) | 70 µg/mL (≈ 249 µM) | 7 µg/mL (≈ 24.9 µM) | > 400 µg/mL | MIC (Human alphaherpesvirus 1): > 400 µg/mL; MIC [11]: 7 µg/mL (≈ 24.9 µM)
6 | CCC(C)OC(=O)C(O)Cn1cnc2c(N)ncnc21 (centres undefined) | 7 µg/mL (≈ 25.1 µM) | > 400 µg/mL | > 400 µg/mL | 40 µg/mL (≈ 143 µM) | 30 µg/mL (≈ 107 µM) | > 400 µg/mL | > 400 µg/mL | > 400 µg/mL | > 400 µg/mL | 300 µg/mL (≈ 1070 µM) | 150 µg/mL (≈ 537 µM) | 200 µg/mL (≈ 716 µM) | 15 µg/mL (≈ 53.7 µM) | > 400 µg/mL | 1 µg/mL (≈ 3.58 µM) | > 400 µg/mL | 3 µg/mL (≈ 10.7 µM) | 70 µg/mL (≈ 251 µM) | 1 µg/mL (≈ 3.58 µM) | > 400 µg/mL | MIC (Human alphaherpesvirus 1): > 400 µg/mL; MIC [11]: 1 µg/mL (≈ 3.58 µM)
7 | CC(C)(C)OC(=O)C(O)Cn1cnc2c(N)ncnc21 (centres undefined) | 40 µg/mL (≈ 143 µM) | > 400 µg/mL | > 400 µg/mL | 150 µg/mL (≈ 537 µM) | 150 µg/mL (≈ 537 µM) | > 400 µg/mL | > 400 µg/mL | > 400 µg/mL | > 400 µg/mL | > 400 µg/mL | > 400 µg/mL | 150 µg/mL (≈ 537 µM) | 30 µg/mL (≈ 107 µM) | > 400 µg/mL | 15 µg/mL (≈ 53.7 µM) | > 400 µg/mL | 150 µg/mL (≈ 537 µM) | 150 µg/mL (≈ 537 µM) | 150 µg/mL (≈ 537 µM) | > 400 µg/mL | MIC (Human alphaherpesvirus 1): > 400 µg/mL; MIC [11]: 150 µg/mL (≈ 537 µM)
